Experiment [1] has as its target T1, Adrenergic receptor alpha-1 (Rattus norvegicus, UniProt P15823+P23944+P43140).
T1 sequence (P15823 whole entry): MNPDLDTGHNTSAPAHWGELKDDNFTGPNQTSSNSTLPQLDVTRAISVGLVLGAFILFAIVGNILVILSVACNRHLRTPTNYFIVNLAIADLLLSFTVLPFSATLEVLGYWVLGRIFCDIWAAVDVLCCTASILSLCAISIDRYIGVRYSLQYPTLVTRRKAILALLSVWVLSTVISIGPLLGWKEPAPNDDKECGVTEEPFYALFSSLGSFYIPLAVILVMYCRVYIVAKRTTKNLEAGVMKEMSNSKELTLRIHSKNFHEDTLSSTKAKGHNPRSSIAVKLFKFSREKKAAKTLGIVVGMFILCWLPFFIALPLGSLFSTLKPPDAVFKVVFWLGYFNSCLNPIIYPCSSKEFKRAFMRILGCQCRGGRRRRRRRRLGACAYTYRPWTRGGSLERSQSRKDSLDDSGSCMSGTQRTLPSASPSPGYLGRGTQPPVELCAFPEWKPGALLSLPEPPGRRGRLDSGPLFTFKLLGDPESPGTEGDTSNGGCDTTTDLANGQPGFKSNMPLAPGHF
T1 sequence (P23944 whole entry): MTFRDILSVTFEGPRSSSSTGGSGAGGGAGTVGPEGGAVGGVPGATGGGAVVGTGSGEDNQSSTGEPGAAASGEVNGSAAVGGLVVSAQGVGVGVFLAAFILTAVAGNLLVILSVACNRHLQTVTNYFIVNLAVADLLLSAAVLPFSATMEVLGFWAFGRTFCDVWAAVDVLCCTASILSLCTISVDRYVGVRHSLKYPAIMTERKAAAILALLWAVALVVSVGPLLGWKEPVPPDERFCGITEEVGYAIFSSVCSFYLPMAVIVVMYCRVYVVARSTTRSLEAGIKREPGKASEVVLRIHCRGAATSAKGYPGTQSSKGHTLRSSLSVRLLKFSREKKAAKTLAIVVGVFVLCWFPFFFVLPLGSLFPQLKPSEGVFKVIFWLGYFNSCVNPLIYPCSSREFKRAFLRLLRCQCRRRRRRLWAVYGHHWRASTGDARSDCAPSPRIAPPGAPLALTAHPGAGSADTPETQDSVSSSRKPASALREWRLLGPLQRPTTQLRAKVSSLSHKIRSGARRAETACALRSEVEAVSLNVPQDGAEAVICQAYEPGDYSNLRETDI
T1 sequence (P43140 whole entry): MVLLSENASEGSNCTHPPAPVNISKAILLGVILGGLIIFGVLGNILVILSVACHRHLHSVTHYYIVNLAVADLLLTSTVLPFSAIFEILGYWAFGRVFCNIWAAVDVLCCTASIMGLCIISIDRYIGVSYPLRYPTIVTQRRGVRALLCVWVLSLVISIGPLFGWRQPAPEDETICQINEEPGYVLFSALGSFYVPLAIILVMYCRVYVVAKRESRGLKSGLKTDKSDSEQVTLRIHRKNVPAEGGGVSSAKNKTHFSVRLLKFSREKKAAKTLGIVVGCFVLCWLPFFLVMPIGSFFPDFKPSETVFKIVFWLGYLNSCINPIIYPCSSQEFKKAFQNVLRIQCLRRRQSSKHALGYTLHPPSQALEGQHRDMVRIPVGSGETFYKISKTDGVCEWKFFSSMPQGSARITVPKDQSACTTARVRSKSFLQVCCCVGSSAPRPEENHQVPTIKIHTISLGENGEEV
Briefly: (§1) Tested for Alpha adrenergic receptor antagonistic activity on isolated rat vas deferens. Type of experiment: functional, tissue-based. In outline:
(§2)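 Isolated rat vas deferens; contractions recorded isometrically with a force-displacement transducer.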

In experiment [2] the target is T2, Adrenergic receptor alpha-1 (Rattus norvegicus) (UniProt P15823+P23944+P43140). The experiment is described as §1. The class given is functional, tissue-based. In outline:
as §2

Experiment [3] deals with T2, Adrenergic receptor alpha-1 (Rattus norvegicus). The following applies: Vas deferens.
The target is the same in experiment [4]. The following applies: Vas deferens. This is another data set of the same source.
The target is the same in experiment [5]. The experiment in a line: (§3) Tested for alpha adrenergic receptor agonistic activity on isolated rat vas deferens. Type of experiment: functional, tissue-based. In outline: as §2
For experiment [6], the target named is T1, Adrenergic receptor alpha-1. The experiment is described as §3. The class given is functional, tissue-based. The procedure, abridged: as §2
The target in experiment [7] is T3, Adrenergic receptor beta (Homo sapiens, UniProt P08588+P07550+P13945). As to conditions: Cavia porcellus.
For experiment [8], the target named is T3, Adrenergic receptor beta. The experiment in a line: Inhibition of beta adrenergic receptor on isolated guinea pig atria against isoprenaline at 4E-8M. Details: species or system Cavia porcellus. The following applies: target entry is the homologue from another species.

Molecules are shown by their SMILES.

The pA2 is the negative logarithm of the molar antagonist concentration that doubles the agonist concentration needed for the same response.

Regarding `COc1ccc(OC)c(C2OCCNC2C)c1` (stereo not drawn), the pA2 in experiment [1] worked out at 3.48. Further, in experiment [2], the pA2-pA10 stood at 0.27 and the pA10 was determined as 3.2.
For `COc1ccc(OC)c(C2CN(C)CCO2)c1` (stereo not drawn), in that order: 3.61, 0.76 and 2.85.
On to `COc1ccc(OC)c(C(O)CN)c1` (stereo not drawn) [DESGLYMIDODRINE], for which, in experiment [1], the pA2 amounted to 4.04. In experiment [2], this compound showed a pA2-pA10 of 0.74 and a pA10 of 3.3. The same compound registered a pD2 in experiment [3] of 5.15. In experiment [4], this compound gave a pD10 of 6.
Take `COc1ccc(OC)c(C(O)C(C)N)c1` (stereo not drawn): in experiment [3], the pD2 was 4.42. Besides, in experiment [4], the pD10 was 5.61.
As for `CNCC(O)c1cc(OC)ccc1OC` (stereo not drawn), in experiment [5], the pA10 came out at 3.16, the pD2 was found to be 5.22 and the pD10 came out at 6.07. Besides, the pA2 in experiment [6] turned out to be 3.91.
Take `COc1ccc(OC)c(C(O)CNC(C)C)c1` (stereo not drawn): the pA10 was 4.08 at Adrenergic receptor beta [7] and 2.48 in experiment [2]. The compound also had a pA2-pA10 in experiment [2] of 0.26. The pA2 on Adrenergic receptor beta [8] stood at 4.77.
Compound `COc1ccc(OC)c(C2CN(C(C)C)CCO2)c1` (stereo not drawn) had a pA2 in experiment [1] of 3.14. Moreover, in experiment [2], the pA2-pA10 is 0.19 and the pA10 was determined as 2.95.
With `Cc1ccc(N(CC2=NCCN2)c2cccc(O)c2)cc1`, the pA10 in experiment [5] stood at 6.02.
As for `COc1ccc(OC)c(C2CNCCO2)c1` (stereo not drawn), the pA2 in experiment [1] came out at 3.4. For the same compound, in experiment [2], the pA2-pA10 came out at 0.45 and the pA10 stood at 2.95.

For the origin of these results see ChEMBL document CHEMBL1122331, “Conformational effects on the activity of drugs. 10. Synthesis, conformation, and pharmacological properties of 1-(2,5-dimethoxyphenyl)-2-aminoethanols and their morpholine analogues” (J Med Chem, 1983).
